Experimental data taken from ChEMBL document CHEMBL1122773 (1984).
≈ marks a conversion by molar mass, not a printed value.

What was measured:
[1] = tested on: Mus musculus; assay: Bioactivity in abscess, in Bacteroides fragilis infected mice following subcutaneous dose of 200 mg/kg after 30 mins of bleeding; assay type: functional
Procedure, shortened: (§1)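 On day 7 post-infection, groups of five mice were given a single 200 mg/kg subcutaneous dose and killed at set times. Blood was taken by cardiac puncture and abscesses were excised. Activity was measured by standard microbiological assay.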

[2] = tested on: Staphylococcus aureus; assay: In vitro antibacterial activity against the aerobic Staphylococcus aureus (Strain UC no.6695); assay type: functional
Procedure, shortened: (§2)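 Broth microdilution in brain/heart infusion broth with twofold drug dilutions. Inoculum was a standardized suspension giving 10⁵ viable cells/mL final. Plates were incubated 20 h at 37 °C. MIC (mcg/mL) = lowest concentration with no visible growth.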

[3] = tested on: Klebsiella pneumoniae; assay: In vitro antibacterial activity against the aerobic Klebsiella pneumoniae (Strain UC no.58); assay type: functional; procedure, shortened: as §2
[4] = tested on: Staphylococcus aureus; assay: In vitro antibacterial activity against the aerobic Staphylococcus aureus (Strain UC no.6675); assay type: functional; procedure, shortened: as §2
[5] = tested on: Mus musculus; assay: Bioactivity in blood, in Bacteroides fragilis infected mice following subcutaneous dose of 200 mg/kg after 120 mins of bleeding; assay type: functional; procedure, shortened: as §1
[6] = tested on: Clostridium cadaveris; assay: In vitro antibacterial activity against the anaerobic Clostridium cadaveris (Strain UC no.6510); assay type: functional
Procedure, shortened: (§3)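 Agar dilution with serial twofold drug dilutions in Schaedler broth mixed into molten Wilkens-Chalgren agar. Plates prereduced 3 h under 85% N2/10% H2/5% CO2. Strains grown 48 h on Schaedler agar, suspended to 0.5 McFarland, and 0.001 mL spotted by replicator. All steps done anaerobically. Incubation 48 h at 37 °C. MIC is the least drug inhibiting growth; a faint film or fewer than three colonies scored negative.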

[7] = tested on: Streptococcus pyogenes; assay: In vitro antibacterial activity against the aerobic Streptococcus pyogenes (Strain UC no.152)
[8] = tested on: Pseudomonas aeruginosa; assay: In vitro antibacterial activity against the aerobic Pseudomonas aeruginosa (Strain UC no.95); assay type: functional; procedure, shortened: as §2
[9] = In vitro antibacterial activity against the aerobic […] III(Strain UC no.3213); assay type: functional; procedure, shortened: as §2
[10] = tested on: Peptoniphilus asaccharolyticus; assay: In vitro antibacterial activity against the anaerobic Peptoccus aerogenes (Strain UC no.6319); assay type: functional; procedure, shortened: as §3
[11] = tested on: Mus musculus; assay: Bioactivity in abscess, in Bacteroides fragilis infected mice following subcutaneous dose of 200 mg/kg after 360 mins of bleeding; assay type: functional; procedure, shortened: as §1
[12] = tested on: Mus musculus; assay: Bioactivity in abscess, in Bacteroides fragilis infected mice following subcutaneous dose of 200 mg/kg after 45 mins of bleeding; assay type: functional; procedure, shortened: as §1
[13] = tested on: Staphylococcus aureus; assay: In vitro antibacterial activity against the aerobic Staphylococcus aureus (Strain UC no.6694); assay type: functional; procedure, shortened: as §2
[14] = tested on: Mus musculus; assay: Bioactivity in blood, in Bacteroides fragilis infected mice following subcutaneous dose of 200 mg/kg after 150 mins of bleeding; assay type: functional; procedure, shortened: as §1
[15] = In vitro antibacterial activity against the aerobic […] (Strain UC no.153); assay type: functional; procedure, shortened: as §2
[16] = tested on: Staphylococcus aureus; assay: In vitro antibacterial activity against the aerobic Staphylococcus aureus (Strain UC no.571); assay type: functional; procedure, shortened: as §2
[17] = In vitro antibacterial activity against the aerobic […] (Strain UC no.871); assay type: functional; procedure, shortened: as §2
[18] = tested on: Mus musculus; assay: Bioactivity in abscess, in Bacteroides fragilis infected mice following subcutaneous dose of 200 mg/kg after 90 mins of bleeding; assay type: functional; procedure, shortened: as §1
[19] = tested on: Staphylococcus aureus; assay: In vitro antibacterial activity for minimum inhibition concentration (MIC) required to inhibit growth of Staphylococcus aureus; assay type: functional
Procedure, shortened: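 Broth microdilution in brain/heart infusion broth, inoculated with a standardized suspension to a final 10^5 viable cells/mL. Incubation 20 h at 37 °C. MIC read as the lowest concentration preventing visible growth.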

[20] = tested on: Staphylococcus aureus; assay: In vitro antibacterial activity against the aerobic Staphylococcus aureus (Strain UC no.746); assay type: functional; procedure, shortened: as §2
[21] = tested on: Mus musculus; assay: Bioactivity in blood, in Bacteroides fragilis infected mice following subcutaneous dose of 200 mg/kg after 45 mins of bleeding; assay type: functional; procedure, shortened: as §1
[22] = tested on: Mus musculus; assay: Bioactivity in abscess, in Bacteroides fragilis infected mice following subcutaneous dose of 200 mg/kg after 15 mins of bleeding; assay type: functional; procedure, shortened: as §1
[23] = tested on: Proteus vulgaris; assay: In vitro antibacterial activity against the aerobic Proteus vulgaris (Strain UC no.93); assay type: functional; procedure, shortened: as §2
[24] = In vitro antibacterial activity against the aerobic […] I(Strain UC no.41); assay type: functional; procedure, shortened: as §2
[25] = tested on: Mus musculus; assay: Bioactivity in blood, in Bacteroides fragilis infected mice following subcutaneous dose of 200 mg/kg after 15 mins of bleeding; assay type: functional; procedure, shortened: as §1
[26] = tested on: Mus musculus; assay: Bioactivity in abscess, in Bacteroides fragilis infected mice following subcutaneous dose of 200 mg/kg after 120 mins of bleeding; assay type: functional; procedure, shortened: as §1
[27] = In vitro antibacterial activity against the aerobic Salmonella schottmuelleri (Strain UC no.126); assay type: functional; procedure, shortened: as §2
[28] = tested on: Staphylococcus aureus; assay: In vitro antibacterial activity against the aerobic Staphylococcus aureus (Strain UC no.6691); assay type: functional; procedure, shortened: as §2
[29] = tested on: Mus musculus; assay: Bioactivity in blood, in Bacteroides fragilis infected mice following subcutaneous dose of 200 mg/kg after 90 mins of bleeding; assay type: functional; procedure, shortened: as §1
[30] = tested on: Mus musculus; assay: Bioactivity in blood, in Bacteroides fragilis infected mice following subcutaneous dose of 200 mg/kg after 60 mins of bleeding; assay type: functional; procedure, shortened: as §1
[31] = tested on: Staphylococcus aureus; assay: In vitro antibacterial activity against the aerobic Staphylococcus aureus (Strain UC no.76); assay type: functional; procedure, shortened: as §2
[32] = tested on: Staphylococcus aureus; assay: In vitro antibacterial activity against the aerobic Staphylococcus aureus (Strain UC no.6688); assay type: functional; procedure, shortened: as §2
[33] = tested on: Cutibacterium acnes; assay: In vitro antibacterial activity against the anaerobic Propionibacterium acnes(Strain UC no.6575); assay type: functional; procedure, shortened: as §3
[34] = tested on: Staphylococcus aureus; assay: In vitro antibacterial activity against the aerobic Staphylococcus aureus (Strain UC no.6693); assay type: functional; procedure, shortened: as §2
[35] = tested on: Staphylococcus aureus; assay: In vitro antibacterial activity against the aerobic Staphylococcus aureus (Strain UC no.6689); assay type: functional; procedure, shortened: as §2
[36] = tested on: Mus musculus; assay: Bioactivity in abscess, in Bacteroides fragilis infected mice following subcutaneous dose of 200 mg/kg after 60 mins of bleeding; assay type: functional; procedure, shortened: as §1
[37] = tested on: Mus musculus; assay: Bioactivity in blood, in Bacteroides fragilis infected mice following subcutaneous dose of 200 mg/kg after 360 mins of bleeding; assay type: functional; procedure, shortened: as §1
[38] = tested on: Staphylococcus aureus; assay: In vitro antibacterial activity against the aerobic Staphylococcus aureus (Strain UC no.6686); assay type: functional; procedure, shortened: as §2
[39] = tested on: Staphylococcus aureus; assay: In vitro antibacterial activity against the aerobic Staphylococcus aureus (Strain UC no.6692); assay type: functional; procedure, shortened: as §2
[40] = tested on: Mus musculus; assay: Bioactivity in blood, in Bacteroides fragilis infected mice following subcutaneous dose of 200 mg/kg after 30 mins of bleeding; assay type: functional; procedure, shortened: as §1
[41] = tested on: Clostridium tetani; assay: In vitro antibacterial activity against the anaerobic Clostridium tetani(Strain UC no.6521); assay type: functional
Procedure, shortened: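 Agar dilution under anaerobic conditions. Serial twofold drug dilutions in Schaedler broth were mixed with molten Wilkins-Chalgren agar. Plates were prereduced 3 h (85% N2, 10% H2, 5% CO2). Strains were grown 48 h on Schaedler agar, suspended to 0.5 McFarland, and 0.001 mL spotted by replicator. Incubation was anaerobic, 37 °C, 48 h.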

[42] = tested on: Mus musculus; assay: Bioactivity in abscess, in Bacteroides fragilis infected mice following subcutaneous dose of 200 mg/kg after 150 mins of bleeding; assay type: functional; procedure, shortened: as §1
[43] = tested on: Staphylococcus aureus; assay: In vitro antibacterial activity against the aerobic Staphylococcus aureus (Strain UC no.570); assay type: functional; procedure, shortened: as §2
[44] = tested on: Staphylococcus aureus; assay: In vitro antibacterial activity against the aerobic Staphylococcus aureus (Strain UC no.6696); assay type: functional; procedure, shortened: as §2
[45] = tested on: Escherichia coli; assay: In vitro antibacterial activity against the aerobic Escherichia coli (Strain UC no.45); assay type: functional; procedure, shortened: as §2

**Q.** What does the source list for `CCC[C@@H]1C[C@@H](C(=O)N[C@@H]([C@H]2O[C@H](SC)[C@H](O)[C@@H](O)[C@H]2O)[C@H](C)Cl)N(C)C1` [CLINDAMYCIN]?
**A.** A [1]: 22 ug (g of abscess)-1; MIC [2]: 0.1 µg/mL (≈ 0.235 µM); MIC [3]: 12.5 µg/mL (≈ 29.4 µM); MIC [4]: 0.05 µg/mL (≈ 0.118 µM); B [5]: 3 ug (g of abscess)-1; MIC [6]: < 0.03 µg/mL; MIC [7]: < 0.012 µg/mL; MIC [8]: > 25 µg/mL; MIC [9]: < 0.012 µg/mL; MIC [10]: < 0.03 µg/mL; A [11]: 3 ug (g of abscess)-1; A [12]: 26 ug (g of abscess)-1; MIC [13]: > 25 µg/mL; B [14]: 1.4 ug (g of abscess)-1; MIC [15]: < 0.012 µg/mL; MIC [16]: 0.2 µg/mL (≈ 0.471 µM); MIC [17]: < 0.012 µg/mL; A [18]: 13 ug (g of abscess)-1; MIC [19]: > 25 µg/mL; MIC [20]: 0.05 µg/mL (≈ 0.118 µM); B [21]: 17 ug (g of abscess)-1; A [22]: 16 ug (g of abscess)-1; MIC [23]: > 25 µg/mL; MIC [24]: < 0.012 µg/mL; B [25]: 17 ug (g of abscess)-1; A [26]: 9 ug (g of abscess)-1; MIC [27]: > 25 µg/mL; MIC [28]: 0.1 µg/mL (≈ 0.235 µM); B [29]: 4 ug (g of abscess)-1; B [30]: 12 ug (g of abscess)-1; MIC [31]: 0.05 µg/mL (≈ 0.118 µM); MIC [32]: > 25 µg/mL; MIC [33]: < 0.03 µg/mL; MIC [34]: 0.05 µg/mL (≈ 0.118 µM); MIC [35]: 0.05 µg/mL (≈ 0.118 µM); A [36]: 21 ug (g of abscess)-1; B [37]: 0.2 ug (g of abscess)-1; MIC [38]: 0.05 µg/mL (≈ 0.118 µM); MIC [39]: > 25 µg/mL; B [40]: 23 ug (g of abscess)-1; MIC [41]: < 0.03 µg/mL; A [42]: 8 ug (g of abscess)-1; MIC [43]: 0.2 µg/mL (≈ 0.471 µM); MIC [44]: 0.1 µg/mL (≈ 0.235 µM); MIC [45]: > 25 µg/mL
